Sampled rows, rich in hits. Any-hit rate of the full collection: about 4.9%.
APP 5'UTR act = activates APP 5'UTR luciferase reporter; SH-SY5Y APP 5'UTR luciferase reporter, luminescence; zero percent = DMSO vehicle wells; activation, % at 2 µM; 190,000 tested, 1% active;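 active means activation above a set limit, based on mean plus 3 SD of controls, cut at about 140% in these data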
STAT3 inh-1 = reduces IL-6 driven STAT3 reporter signal; U3A cells, IL-6 STAT3-luciferase reporter, luminescence; host cell line lacks STAT1; inhibition, % at 5.5 µM; 190,000 tested, 0.89% active;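 active means inhibition above the mean inhibition across all screened compounds plus 3 SD, cut at about 44% in these data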
NF-kB expr up = compounds increasing NF-kB expression in human neuronal cells. 190,000 tested, 1.6% active. NF-kB reporter expression; active compounds read high. fold change at 12.5 µM. AID 1239; in the data active means fold change above about 3.3
STAT3 activator = STAT3 signaling activation | U3A cells, IL-6 STAT3-luciferase reporter, luminescence; 100% = signal with IL-6 EC80 alone | activation (% of control), % at 5.6 µM | 190,000 tested, 0.91% active;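 active means activation above the screen-wide mean of compound activation plus 3 SD, cut at about 130% in these data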
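system = STAT3-luciferase reporter U3A cells | reagent = IL-6 stimulus at 33 ng/mL final | timing = 1 h compound pre-exposure, 6 h IL-6 stimulation, 37 °C | measured by = luminescence | evaluation = % activation versus median of IL-6-stimulated wells | control set = IL-6-only wells as 100% reference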
STAT1 inh = STAT1 signaling inhibition; inhibition, % at 5.5 µM; NIH 3T3 STAT1-luciferase reporter, IFN-gamma, luminescence; 200,000 tested, 0.35% active; AID 920;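 active means inhibition above a set limit, the mean inhibition across all tested compounds plus 3 SD, cut at about 34% in these data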
STAT1 activator = STAT1 signaling activation. NIH 3T3 STAT1-luciferase reporter, IFN-gamma, luminescence; 100% = IFN-gamma alone, no compound. activation (% of control), % at 5.5 µM. 200,000 tested, 2.6% active;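 active means activation above the screen-wide mean activation plus 3 SD, cut at about 130% in these data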
STAT3 inh-2 = STAT3 inhibition, confirmation assay; shares compounds with STAT3 inh-1; U3A cells, IL-6 STAT3 luciferase reporter, luminescence; cell line lacks STAT1; 1,200 tested, 45% active; AID 1265; inhibition, % at 5.7 µM;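 active means inhibition above the hit cutoff computed for the primary STAT3 screen, cut at about 44% in these data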
NFkB inh 2 = counter-screen for STAT3 inhibitors: NF-kappaB inhibition | HEK293T NF-kB luciferase reporter, TNF-alpha induced | shares compounds with STAT3 inh-1 | inhibition, % at 5.7 µM | 1,200 tested, 36% active;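 active means inhibition above the mean of solvent-only control wells plus 3 SD, cutoff set per campaign, cut at about 13% in these data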
STAT1 inh STAT3c = counter-screen for STAT3 inhibitors: STAT1 inhibition; NIH 3T3 STAT1-luciferase reporter, IFN-gamma induced, luminescence; shares compounds with STAT3 inh-1; 1,200 tested, 27% active; inhibition, % at 5.7 µM;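 active means inhibition above the mean plus 3 SD of solvent-only control wells, limit set per screening run, cut at about 16% in these data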
A number is an active result.

For CCc1ccc(NC(=S)N2CCCCCCC2)cc1 the results were APP 5'UTR act inactive, STAT3 inh-1 inactive, NF-kB expr up inactive, STAT3 activator inactive, STAT1 inh inactive and STAT1 activator inactive.
`CCN(CC)S(=O)(=O)c1cc(C(=O)Nc2ccncc2)ccc1Cl` gave APP 5'UTR act inactive, STAT3 inh-1 56, NF-kB expr up inactive, STAT3 activator inactive, STAT1 inh inactive, STAT1 activator inactive, STAT3 inh-2 inactive, NFkB inh 2 inactive and STAT1 inh STAT3c 17.
`COc1ccccc1C(=O)Oc1ccc(C(C)C)cc1` gave APP 5'UTR act inactive, STAT3 inh-1 inactive, NF-kB expr up inactive, STAT3 activator inactive, STAT1 inh inactive and STAT1 activator inactive.
CCN(CC)c1ccc(/C=N/NC(=O)c2cccc(N3CCCC3=O)c2)cc1 was read as APP 5'UTR act inactive, STAT3 inh-1 inactive, NF-kB expr up inactive, STAT3 activator inactive, STAT1 inh inactive and STAT1 activator inactive.
For COc1ccc(-n2c(C)nc3c(cnn3-c3ccc(Cl)cc3)c2=O)cc1 the results were APP 5'UTR act inactive, STAT3 inh-1 52, NF-kB expr up inactive, STAT3 activator inactive, STAT1 inh inactive, STAT1 activator inactive, STAT3 inh-2 inactive, NFkB inh 2 inactive and STAT1 inh STAT3c inactive.
For COc1cccc(/C=N/NC(=O)CNC(=O)c2ccc3c(c2)OCCO3)c1O the results were APP 5'UTR act inactive, STAT3 inh-1 inactive, NF-kB expr up inactive, STAT3 activator inactive, STAT1 inh inactive and STAT1 activator inactive.
Screening Cc1nn(C)c(C(=O)NCc2ccc(Cl)cc2)c1Cl returned APP 5'UTR act inactive, STAT3 inh-1 55.9, NF-kB expr up inactive, STAT3 activator inactive, STAT1 inh inactive, STAT1 activator inactive, STAT3 inh-2 64.8, NFkB inh 2 13.6 and STAT1 inh STAT3c 20.4.
O=C(CSc1ccccn1)Nc1nc2ccccc2s1 was read as APP 5'UTR act inactive, STAT3 inh-1 inactive, NF-kB expr up inactive, STAT3 activator inactive, STAT1 inh inactive and STAT1 activator inactive.
Cc1ccn2cc(C(=O)Nc3ccccc3N3CCOCC3)nc2c1 was read as APP 5'UTR act inactive, STAT3 inh-1 inactive, NF-kB expr up inactive, STAT3 activator inactive, STAT1 inh inactive and STAT1 activator inactive.
Screening Cc1nc2ccccn2c1C(=O)NC1CCCc2ccccc21 (configuration not stated) returned APP 5'UTR act inactive, STAT3 inh-1 53, NF-kB expr up inactive, STAT3 activator inactive, STAT1 inh inactive, STAT1 activator inactive, STAT3 inh-2 inactive, NFkB inh 2 inactive and STAT1 inh STAT3c inactive.
Screening Cc1[nH]c(=O)[nH]c(=O)c1NS(=O)(=O)c1ccccc1 returned APP 5'UTR act inactive, STAT3 inh-1 inactive, NF-kB expr up inactive, STAT3 activator inactive, STAT1 inh inactive and STAT1 activator inactive.
For N#Cc1c(NC(=O)CSc2ncn[nH]2)sc2c1CCCCC2 the results were APP 5'UTR act inactive, STAT3 inh-1 70.7, NF-kB expr up inactive, STAT3 activator inactive, STAT1 inh inactive, STAT1 activator inactive, STAT3 inh-2 67.7, NFkB inh 2 29.6 and STAT1 inh STAT3c inactive.
For CNc1nnc(-c2ccc(N(C)C)cc2)s1 the results were APP 5'UTR act inactive, STAT3 inh-1 53, NF-kB expr up 4.7, STAT3 activator inactive, STAT1 inh inactive, STAT1 activator inactive, STAT3 inh-2 inactive, NFkB inh 2 inactive and STAT1 inh STAT3c inactive.
NC(=O)C1CCN(S(=O)(=O)Cc2ccccc2Cl)CC1 was read as APP 5'UTR act inactive, STAT3 inh-1 inactive, NF-kB expr up inactive, STAT3 activator inactive, STAT1 inh inactive and STAT1 activator inactive.
`CCN(CC)C(=O)c1ccc(S(=O)(=O)N2CCC(c3nc4ccccc4s3)CC2)cc1` gave APP 5'UTR act inactive, STAT3 inh-1 67, NF-kB expr up inactive, STAT3 activator inactive, STAT1 inh inactive, STAT1 activator inactive, STAT3 inh-2 51, NFkB inh 2 inactive and STAT1 inh STAT3c 18.
`CC(NC(=O)CCl)c1ccc(Cl)c(Cl)c1` (configuration not stated) gave STAT3 inh-1 inactive, NF-kB expr up inactive, STAT3 activator inactive, STAT1 inh inactive and STAT1 activator inactive.
Screening CC(C)Cn1c(N)c(C(=O)CSc2ccccc2)c(=O)n(C)c1=O returned APP 5'UTR act inactive, STAT3 inh-1 44.8, NF-kB expr up inactive, STAT3 activator inactive, STAT1 inh inactive, STAT1 activator inactive, STAT3 inh-2 44.0, NFkB inh 2 inactive and STAT1 inh STAT3c inactive.
`Cc1cccc(N2C(=O)C(Oc3ccc(Cl)cc3Cl)C2C=O)c1C` (configuration not stated) gave APP 5'UTR act inactive, STAT3 inh-1 inactive, NF-kB expr up inactive, STAT3 activator inactive, STAT1 inh inactive and STAT1 activator inactive.
For C/C(=N\Nc1ncc(Cl)cc1Cl)c1ccc2c(c1)OCO2 the results were APP 5'UTR act inactive, STAT3 inh-1 inactive, NF-kB expr up inactive, STAT3 activator inactive, STAT1 inh inactive and STAT1 activator inactive.
For Cc1cc(Cl)c(S(=O)(=O)N2CCN(c3ccc(F)cc3)CC2)cc1OCC(=O)NC1CCCCC1 the results were APP 5'UTR act inactive, STAT3 inh-1 88, NF-kB expr up inactive, STAT3 activator inactive, STAT1 inh inactive, STAT1 activator inactive, STAT3 inh-2 85, NFkB inh 2 35 and STAT1 inh STAT3c inactive.
Screening CCc1ccc2nc(Nc3ccc(OC)cc3OC)c(C#N)cc2c1 returned APP 5'UTR act inactive, STAT3 inh-1 inactive, NF-kB expr up inactive, STAT3 activator inactive, STAT1 inh inactive and STAT1 activator inactive.
For COc1ccc(-c2nc3ccccc3s2)cc1O the results were APP 5'UTR act 225, STAT3 inh-1 92, NF-kB expr up inactive, STAT3 activator inactive, STAT1 inh inactive, STAT1 activator inactive, STAT3 inh-2 53, NFkB inh 2 inactive and STAT1 inh STAT3c inactive.
CCN(CC(=O)Nc1ccccc1OC)CC(=O)Nc1sccc1C#N was read as APP 5'UTR act inactive, STAT3 inh-1 inactive, NF-kB expr up inactive, STAT3 activator inactive, STAT1 inh inactive and STAT1 activator inactive.
